Screens from PubChem.
CRFBP-R2 block: CRF-BP/CRF-R2 complex antagonism. HEK293 CRF-R2/CRF-BP, CRF-induced calcium fluorescence. inhibition, % at 11.8 µM. hit rate 0.59% among 350,000;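 active means inhibition of the ligand-induced calcium signal above about 50% at the single tested concentration, limit read from the data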
CRFBP-R2 agonist: CRF-BP/CRF-R2 complex agonism. HEK293 CRF-R2/CRF-BP, calcium dye fluorescence (FLIPR); percent of saturating CRF peptide response. activation, % at 13.2 µM. hit rate 0.46% among 350,000. AID 588473;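 active means activation of at least 50%, plus an integration ratio under a set limit after plate pattern correction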;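 further: plate controls were neutral control wells without compound for no effect and CRF at EC100 for full effect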
TMEM16A act: activators or potentiators of mouse TMEM16A chloride channel; HEK293 TMEM16A/YFP-H148Q/I152L, iodide quench fluorescence; stronger effect = lower value; AID 623877; Q8BHY3; B-score at 10 µM; hit rate 0.3% among 340,000;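 active means fluorescence-ratio B-score plate-corrected deviation score at least 3 library SD below zero, with starting fluorescence score within 5 deviations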;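 further: channel opened by trigger with iodide after compound preincubation; score built on the fluorescence ratio of max minus min over baseline; more negative score means more quench and so TMEM16A activation or potentiation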
TAAR1 antagonist: antagonists of human TAAR1; hit rate 1.5% among 360,000; inhibition, % at 3 µM; Q96RJ0; CHO RD-HGA16 TAAR1, Fluo-8 calcium fluorescence, antagonist; AID 624466;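 active means inhibition above a per-plate cutoff, the mean inhibition of test compounds on that plate plus 3 SD, cut at about 49% in these data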;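 further: 0% = DMSO plus EC80 beta-PEA response and 100% = DMSO alone without agonist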
Target sequence (Q96RJ0 whole entry, looked up): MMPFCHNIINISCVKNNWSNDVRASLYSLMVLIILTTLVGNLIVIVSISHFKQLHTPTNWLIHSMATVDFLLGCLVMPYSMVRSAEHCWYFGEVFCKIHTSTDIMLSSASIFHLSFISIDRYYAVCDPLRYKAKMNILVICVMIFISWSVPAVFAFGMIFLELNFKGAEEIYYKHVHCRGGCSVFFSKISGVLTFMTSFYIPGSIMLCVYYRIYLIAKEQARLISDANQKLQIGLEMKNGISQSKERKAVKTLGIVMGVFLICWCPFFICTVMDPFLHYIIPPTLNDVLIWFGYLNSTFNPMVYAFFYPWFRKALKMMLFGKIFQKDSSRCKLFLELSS
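Test system: hTAAR1-expressing CHO RD-HGA16 cells, Gα16-coupled; Probe or stimulus: EC80 β-phenethylamine stimulus; Compound dosing: single nominal final test compound concentration of 3 µM; Timing: 140 s kinetic read after compound, 140 s after agonist; Signal: Fluo-8 calcium-sensitive fluorescence; Measure: % inhibition of agonist calcium response; Controls: DMSO and EC80 PEA controls.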
ANO1 block: blocks the mouse calcium-activated chloride channel TMEM16A; Q8BHY3; HEK293 TMEM16A/YFP iodide influx fluorescence, ionomycin; normalized B-score (activity score, 25-100; higher = stronger inhibition) at 10 µM; hit rate 1.2% among 310,000; AID 588511;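 active means ratio plate-corrected score three or more library SD toward inhibition, starting fluorescence score within five deviations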;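 further: score derived from kinetic fluorescence span divided by baseline fluorescence per well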
TAAR1 ag: human TAAR1 agonism. Q96RJ0. CHO RD-HGA16 TAAR1, Fluo-8 calcium fluorescence; vehicle wells 0%, saturating PEA agonist 100%. activation, % at 3 µM. hit rate 0.99% among 360,000;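 active means activation above the mean activation of all test compounds in the run plus 3 SD, cut at about 38% in these data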
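test system = CHO RD-HGA16 cells carrying human TAAR1 plus Gα16 | schedule = 17-24 h seeding, 75 min 37 °C dye, 30 min RT | compound dosing = 3 µM single concentration | control set = DMSO and PEA EC100 | replicates = n 1 | signal = Fluo-8 fluorescence, 5 s baseline then 140 s kinetic read | measure = percent activation vs PEA EC100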
TMEM16A reconf: TMEM16A (mouse) chloride channel inhibition, re-confirmation; AID 652189; shares compounds with ANO1 block; hit rate 39% among 2,300; inhibition, % at 10 µM; HEK293 TMEM16A/YFP-H148Q, iodide quench fluorescence; ionomycin added to raise cell calcium;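 active means mean duplicate percent inhibition, scaled so buffer wells are 0 and the reference blocker 100, over three buffer SD above buffer mean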
HEK293 Ca mobil: alters calcium mobilization in TMEM16A HEK293 cells, counter-screen; calcium response (% of ionomycin), % at 10 µM; TMEM16A/YFP HEK293, Fluo4 calcium mobilization; hit rate 2% among 2,300; shares compounds with ANO1 block;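 active means duplicate-averaged calcium signal over 20% of the ionomycin maximum, relative to buffer baseline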;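 further: each well's signal is peak minus trough fluorescence divided by its pre-addition baseline; 0% = buffer wells and 100% = ionomycin wells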
Parental YFP cnt: counter-screen for TMEM16A inhibitors: effect in parental YFP-HEK293 cells | iodide YFP quench, ionomycin | shares compounds with ANO1 block | YFP ratio F(max-min)/F0 at 10 µM | AID 652233 | 2,300 tested, under 10 active;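 active means yellow fluorescent protein signal ratio exceeding the buffer control mean by over 5 SD of those controls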;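 further: ratio is mean of duplicate wells from kinetic YFP trace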
ClC-1 inh: selectivity of TMEM16A inhibitors: inhibition of rat ClC-1 chloride channel | shares compounds with ANO1 block | CHO ClC-1-YFP, iodide influx fluorescence quench; iodide control reads 0, buffer control 100 | ratio percent, % at 10 µM | 2,300 tested, under 10 active | AID 652236;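 active means duplicate-mean ratio percent above the mean of iodide-only control wells, which defines zero, plus 5 of their SD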;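 further: higher percent means stronger block of ClC-1 iodide influx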
* marks the source's active call; other numbers are inactive results; i = inactive; . = no result given. Shown are actives, neighbours in structure and some others; about 3.9% of the full set was active somewhere.

SMILES | CRFBP-R2 block | CRFBP-R2 agonist | TMEM16A act | TAAR1 antagonist | ANO1 block | TAAR1 ag | TMEM16A reconf | HEK293 Ca mobil | Parental YFP cnt | ClC-1 inh
Cc1cccc(C)c1OCC(=O)N/N=C/c1ccc2c(c1)OCO2 | 30 | -2 | i | 31 | i | 16 | . | . | . | .
Cc1cc(N=Nc2ccccc2C(=O)O)c(C)c(C)c1O | 11 | -1 | i | -27 | i | 0 | 53%* | i | -1.2 | -18
COc1ccc(CN(C)C(=O)C2CSC3(C)CCC(=O)N23)cc1OC (stereo not given) | 5 | 0 | i | -15 | . | 3 | . | . | . | .
COc1ccc(NC(=O)c2cnc3sccn3c2=O)cc1 | -1 | -2 | i | 2 | 100* | 6 | i | i | -1 | -7
Fc1ccc(CNC(=S)Nc2ccc(Cl)cc2Cl)cc1 | 26 | 1 | i | 17 | i | 7 | . | . | . | .
CN(C)c1ccc(C(=O)c2ccccc2C(=O)O)c(O)c1 | 5 | 0 | i | 7 | i | 2 | . | . | . | .
O=C1CCC(N2C(=O)c3ccccc3C2=O)C(=O)N1 (stereo not given) | 19 | 0 | i | -8 | i | 2 | . | . | . | .
O=C(NC(Cc1ccccc1)C(=O)O)c1ccccc1 (stereo not given) | 8 | 0 | i | -3 | i | 3 | . | . | . | .
Cc1oncc1-c1csc(-c2ccccc2)n1 | -1 | 2 | i | -6 | 100* | -1 | i | i | -0.93 | -12
Cc1cccc(NC(=O)c2cccc(C(=O)Nc3cccc(C)n3)c2)n1 | 10 | 1 | i | 16 | i | 9 | . | . | . | .
CC(=O)Nc1ccc(S(=O)(=O)N2CCN(C(=O)c3ncoc3-c3cccc(F)c3)CC2)cc1 | -3 | 3 | i | 3 | 100* | 2 | i | i | -1 | -7
CCOc1ccc(N(CC)S(=O)(=O)c2ccc3c(c2)n(C)c(=O)c(=O)n3C)cc1 | 14 | 6 | i | -26 | 100* | 3 | i | i | -1.2 | -6
CC1=CC(C)C(C(=O)O)C(C(=O)O)C1 (stereo not given) | 11 | 0 | i | -6 | 100* | 13 | i | i | -0.83 | -5
CC(C)Cn1c(Cc2ccccc2)n[nH]c1=S | -5 | -1 | i | -9 | 100* | 4 | i | i | -1.2 | -4
Cc1csc(NC(=O)c2cc(-c3ccccc3)nc3ccccc23)n1 | -47 | 0 | i | 38 | i | 10 | . | . | . | .
Cc1cc(C)c(S(=O)(=O)N2CCN(c3ccccn3)CC2)c(C)c1 | 1 | 0 | i | 0 | . | 1 | . | . | . | .
COc1ccc(CCNc2ncnc3sccc23)cc1OC | -1 | 2 | -7.8* | 32 | 100* | 11 | 24%* | i | -0.78 | -29
CC(Oc1ccc(Cl)cc1)c1ccnn1S(=O)(=O)c1ccccc1 (stereo not given) | 44 | 0 | i | -15 | 100* | 1 | 32%* | i | -1.1 | -12
Cc1c(O)ccc(-c2n[nH]c(C(=O)O)c2-c2nc3ccccc3s2)c1O | 9 | -1 | i | -5 | i | 1 | . | . | . | .
CC1CCCN(C(=O)c2cc(S(=O)(=O)N3CCCCC3)c[nH]2)C1 (stereo not given) | 1 | 0 | i | -3 | i | 7 | . | . | . | .
O=C(Nc1ccc(N2CCCCC2)c(Cl)c1)c1ccc(N2CCOCC2)c([N+](=O)[O-])c1 | -29 | -2 | i | 25 | i | 6 | . | . | . | .
